ChEMBL document CHEMBL3124940, “Design, synthesis and biological evaluation of D-ring opened galantamine analogs as multifunctional anti-Alzheimer agents” (Eur J Med Chem, 2014)
Calls of active or inactive are those of the source. The calls are words filed in the database; no cut-off is given here.

Tests used:
[1] = Induction of nitric oxide release in PBS at 100 uM at pH 7.4 after 24 hrs by Griess method relative to control; format: physicochemical; details: buffer, pH 7.4, 24 h
Summary of the method: (§1)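 Test compound at 100 µM in phosphate buffer pH 7.4, alone or with 90 µL rat serum added, incubated 37 °C for 24 h. Griess reagent added, then 30 min at 37 °C with gentle shaking; absorbance read at 540 nm and blank-corrected. Nitrite quantified against an NaNO2 calibration curve and expressed as % of a theoretical 1 mol NO per mol nitrate; n = 3.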

Rattus norvegicus [2] = test: Toxicity in Wistar rat assessed as GSSG level in liver at 1 umol/100 g body weight, ip by fluorometric analysis relative to control; format: organism-based; details: in vivo
Summary of the method: (§2)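 Rats dosed i.p.; tissues taken after 24 h. For GSH/GSSG, tissue homogenized in 11 volumes of 0.2 M sodium phosphate (5 mM EDTA, pH 8.0) plus 4 volumes of 25% metaphosphoric acid and centrifuged 12 000 × g, 4 °C, 30 min; supernatant read photometrically (GSH) or fluorometrically (GSSG). Lipid peroxidation products measured as TBARS in 19-volume ice-cold saline homogenates, fluorometrically.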

[3] = molecular target: Amyloid-beta precursor protein (Homo sapiens) (UniProt P05067); test: Inhibition of amyloid beta (1 to 42) aggregation (unknown origin) at 50 uM after 6 days by atomic force microscopic analysis
Summary of the method: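 Compound (2.5 µL of 1.0 mM) and 2.5 µL of 200 µM Aβ42 added to 45 µL PBS (20% TFE, pH 7.4); the control lacks compound. Incubated 37 °C for 6 days, then 3 µL deposited on freshly cleaved mica for 5 min, blown dry and imaged by atomic force microscopy.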

Rattus norvegicus [4] = test: Toxicity in Wistar rat assessed as total glutathione level in liver at 1 umol/100 g body weight, ip by fluorometric analysis relative to control; format: organism-based; details: in vivo; summary of the method: as §2
Rattus norvegicus [5] = test: Toxicity in Wistar rat assessed as ethoxyresorufin-O-deethylation activity in liver measured as resorufin level at 1 umol/100 g body weight, ip by fluorometric analysis relative to control; format: organism-based; details: in vivo
Summary of the method: (§3)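 Rats dosed i.p.; after 24 h, liver homogenized 1:3 w/v in 0.1 M sodium phosphate pH 7.4 and centrifuged at 9000 × g, 4 °C, 20 min. Supernatant protein determined by the Biuret method. Ethoxyresorufin-O-deethylation measured fluorometrically as resorufin formed.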

Rattus norvegicus [6] = test: Toxicity in Wistar rat assessed as lipidperoxidation product level in brain at 6 umol/100 g body weight, ip by fluorometric analysis relative to control; format: organism-based; details: in vivo; summary of the method: as §2
Rattus norvegicus [7] = test: Toxicity in Wistar rat assessed as lipidperoxidation product level in kidney at 6 umol/100 g body weight, ip by fluorometric analysis relative to control; format: organism-based; details: in vivo; summary of the method: as §2
Rattus norvegicus [8] = test: Toxicity in Wistar rat assessed as liver weight at 1 umol/100 g body weight, ip relative to control; format: organism-based; details: in vivo
Rattus norvegicus [9] = test: Toxicity in Wistar rat assessed as total glutathione level in brain at 6 umol/100 g body weight, ip by fluorometric analysis relative to control; format: organism-based; details: in vivo; summary of the method: as §2
Rattus norvegicus [10] = test: Toxicity in Wistar rat assessed as GSH level in liver at 6 umol/100 g body weight, ip by fluorometric analysis relative to control; format: organism-based; details: in vivo
Rattus norvegicus [11] = test: Toxicity in Wistar rat assessed as lipidperoxidation product level in kidney at 1 umol/100 g body weight, ip by fluorometric analysis relative to control; format: organism-based; details: in vivo; summary of the method: as §2
Rattus norvegicus [12] = test: Toxicity in Wistar rat assessed as body weight at 1 umol/100 g body weight, ip relative to control; format: organism-based; details: in vivo
Rattus norvegicus [13] = test: Toxicity in Wistar rat assessed as liver weight at 6 umol/100 g body weight, ip relative to control; format: organism-based; details: in vivo
Rattus norvegicus [14] = test: Toxicity in Wistar rat assessed as ethylmorphine-N-demethylation activity in liver measured as formaldehyde level at 6 umol/100 g body weight, ip by photometric analysis relative to control; format: organism-based; details: in vivo
Rattus norvegicus [15] = test: Toxicity in Wistar rat assessed as GSH level in brain at 1 umol/100 g body weight, ip by fluorometric analysis relative to control; format: organism-based; details: in vivo
Rattus norvegicus [16] = test: Toxicity in Wistar rat assessed as change in movement at 1 umol/100 g body weight, ip; format: organism-based; details: in vivo
Rattus norvegicus [17] = test: Antialzheimer activity in Wistar rat scopolamine-induced cognition impairment model assessed as decrease in amount of errors plus baits not found during exploration at 1 umol/100 g body weight, ip treated for 5 mins prior to scopolamine-challenge measured after 20 to 120 mins by eight-arm radial maze test; format: functional, organism-based
Summary of the method: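 Female 60-day-old Wistar rats (Han:Wist) trained in an eight-arm radial maze to error-free trials under 60 s on three consecutive days; each animal served as its own control. Test agent given i.p. in saline 5 min before scopolamine (0.05 mg/100 g b. wt., i.p. in saline). Errors plus baits not found after 10 min, and total searching time, recorded before and 20, 60, 120 min after scopolamine; n = 14, mean ± SEM.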

Rattus norvegicus [18] = test: Toxicity in Wistar rat assessed as protein content in liver at 6 umol/100 g body weight, ip by Biuret method relative to control; format: organism-based; details: in vivo; summary of the method: as §3
Rattus norvegicus [19] = test: Toxicity in Wistar rat assessed as GSSG level in liver at 6 umol/100 g body weight, ip by fluorometric analysis relative to control; format: organism-based; details: in vivo; summary of the method: as §2
Rattus norvegicus [20] = test: Toxicity in Wistar rat assessed as GSH level in brain at 6 umol/100 g body weight, ip by fluorometric analysis relative to control; format: organism-based; details: in vivo
[21] = molecular target: Amyloid-beta precursor protein (Homo sapiens) (UniProt P05067); test: Inhibition of amyloid beta (1 to 42) aggregation (unknown origin) at 100 uM after 1 hr by thioflavin T fluorescence assay relative to control
Summary of the method: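 Aβ42 stock (200 µM in DMSO) centrifuged 12,000 rpm for 10 min; supernatant used. Compound (2 µL of 0.2–4.0 mM DMSO stock) and 2 µL Aβ42 stock added to 76 µL PBS pH 7.4, incubated 1 h at room temperature. 80 µL of 5 µM ThT in 50 mM glycine-NaOH pH 8.5 then added; fluorescence read at excitation 430 nm, emission 488 nm.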

[22] = Induction of nitric oxide release in PBS at 100 uM at pH 7.4 after 24 hrs by Griess method in presence of rat serum; format: physicochemical; details: pH 7.4, 24 h; summary of the method: as §1
Rattus norvegicus [23] = test: Toxicity in Wistar rat assessed as GSSG level in kidney at 6 umol/100 g body weight, ip by fluorometric analysis relative to control; format: organism-based; details: in vivo; summary of the method: as §2
Rattus norvegicus [24] = test: Toxicity in Wistar rat assessed as ethoxyresorufin-O-deethylation activity in liver measured as resorufin level at 6 umol/100 g body weight, ip by fluorometric analysis relative to control; format: organism-based; details: in vivo; summary of the method: as §3
Rattus norvegicus [25] = test: Toxicity in Wistar rat assessed as GSH level in kidney at 6 umol/100 g body weight, ip by fluorometric analysis relative to control; format: organism-based; details: in vivo
Rattus norvegicus [26] = test: Toxicity in Wistar rat assessed as protein content in liver at 1 umol/100 g body weight, ip by Biuret method relative to control; format: organism-based; details: in vivo; summary of the method: as §3
Rattus norvegicus [27] = test: Toxicity in Wistar rat assessed as total glutathione level in kidney at 6 umol/100 g body weight, ip by fluorometric analysis relative to control; format: organism-based; details: in vivo; summary of the method: as §2
Rattus norvegicus [28] = test: Toxicity in Wistar rat assessed as brain weight at 6 umol/100 g body weight, ip relative to control; format: organism-based; details: in vivo

Amyloid-beta precursor protein (Homo sapiens), sequence (P05067 whole entry): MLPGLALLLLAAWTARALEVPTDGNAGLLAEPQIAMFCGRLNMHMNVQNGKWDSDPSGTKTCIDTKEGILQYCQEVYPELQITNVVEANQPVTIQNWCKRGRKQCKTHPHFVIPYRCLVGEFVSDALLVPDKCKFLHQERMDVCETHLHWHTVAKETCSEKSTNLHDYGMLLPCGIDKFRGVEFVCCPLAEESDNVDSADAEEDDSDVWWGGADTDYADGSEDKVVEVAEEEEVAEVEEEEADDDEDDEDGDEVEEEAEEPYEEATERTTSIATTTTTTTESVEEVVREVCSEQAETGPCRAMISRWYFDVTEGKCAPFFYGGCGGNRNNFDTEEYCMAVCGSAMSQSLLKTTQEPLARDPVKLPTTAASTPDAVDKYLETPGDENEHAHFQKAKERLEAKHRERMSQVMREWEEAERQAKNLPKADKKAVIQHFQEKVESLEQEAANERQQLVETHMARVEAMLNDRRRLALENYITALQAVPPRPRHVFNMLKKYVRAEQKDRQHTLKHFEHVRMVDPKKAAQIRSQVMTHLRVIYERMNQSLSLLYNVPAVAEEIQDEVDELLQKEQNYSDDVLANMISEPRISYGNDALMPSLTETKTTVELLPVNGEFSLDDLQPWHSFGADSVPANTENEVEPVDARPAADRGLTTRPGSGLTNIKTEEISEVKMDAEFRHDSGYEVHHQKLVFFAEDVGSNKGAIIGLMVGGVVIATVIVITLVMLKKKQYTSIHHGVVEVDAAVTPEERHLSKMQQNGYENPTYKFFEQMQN

**Q.** For `COc1ccc2c(c1)oc1cccc(CN(C(=O)CCO[N+](=O)[O-])C(C)C)c12`, which Activity [1] is on record?
**A.** 4.8%

**Q.** What about the Activity (Rattus norvegicus [2]) of the same compound?
**A.** 411 µg/g

**Q.** And the inhibition [3]?
**A.** Active

**Q.** And the Activity (Rattus norvegicus [4])?
**A.** 3365 µg/g

**Q.** What about the Activity (Rattus norvegicus [5]) of the same compound?
**A.** 114 pmol/mg/min

**Q.** And the Activity (Rattus norvegicus [6])?
**A.** 156 nmol/g

**Q.** What about the Activity (Rattus norvegicus [7]) of the same compound?
**A.** 96.2 nmol/g

**Q.** And the Activity (Rattus norvegicus [8])?
**A.** 7.6 g

**Q.** And the Activity (Rattus norvegicus [9])?
**A.** 830 µg/g

**Q.** What about the Activity (Rattus norvegicus [10]) of the same compound?
**A.** 2482 µg/g

**Q.** And the Activity (Rattus norvegicus [11])?
**A.** 93.2 nmol/g

**Q.** What about the Activity (Rattus norvegicus [12]) of the same compound?
**A.** 264 g

**Q.** And the Activity (Rattus norvegicus [13])?
**A.** 8 g

**Q.** And the Activity (Rattus norvegicus [14])?
**A.** 0.52 nmol/mg/min

**Q.** And the Activity (Rattus norvegicus [15])?
**A.** 645 µg/g

**Q.** And the Activity (Rattus norvegicus [16])?
**A.** Non-toxic

**Q.** What about the Activity (Rattus norvegicus [17]) of the same compound?
**A.** Active

**Q.** And the Activity (Rattus norvegicus [18])?
**A.** 64.7 mg/mL

**Q.** What about the Activity (Rattus norvegicus [19]) of the same compound?
**A.** 418 µg/g

**Q.** And the Activity (Rattus norvegicus [20])?
**A.** 672 µg/g

**Q.** And the inhibition [21]?
**A.** 25%

**Q.** And the Activity [22]?
**A.** Active

**Q.** And the Activity (Rattus norvegicus [23])?
**A.** 159 µg/g

**Q.** What about the Activity (Rattus norvegicus [24]) of the same compound?
**A.** 121 pmol/mg/min

**Q.** And the Activity (Rattus norvegicus [25])?
**A.** 1483 µg/g

**Q.** What about the Activity (Rattus norvegicus [26]) of the same compound?
**A.** 66.4 mg/mL

**Q.** And the Activity (Rattus norvegicus [27])?
**A.** 1800 µg/g

**Q.** What about the Activity (Rattus norvegicus [28]) of the same compound?
**A.** 1.87 g
